Here are results for 27 compounds from ChEMBL document CHEMBL2057123, “Design and synthesis of novel lactate dehydrogenase A inhibitors by fragment-based lead generation” (J Med Chem, 2012).

Structures are written as SMILES. Activity calls are given as the source filed them. The calls are words filed in the database; no cut-off is given here. Some results are limits rather than exact numbers.

The target in assay [1] is T1, L-lactate dehydrogenase A chain (Homo sapiens, UniProt P00338). As to the kind of experiment: Inhibition of full length human recombinant LDHA expressed in Escherichia coli BL21 (DE3) cells after 10 mins by spectrophotometric analysis.
Assay [2] deals with T1, L-lactate dehydrogenase A chain. As to the kind of experiment: Binding affinity to 6-His-tagged human LDHA (2 to 322 amino acid residue) expressed in Escherichia coli BL21 (DE3) cells by SPR analysis. (SPR reads the build-up and loss of mass on a sensor chip optically.)
In assay [3] the target is L-lactate dehydrogenase B chain (Homo sapiens, UniProt P07195). Description: Inhibition of human recombinant LDHB (2 to 334 amino acid residue) expressed in Escherichia coli BL21 (DE3) cells after 10 mins by spectrophotometric analysis.
Assay [4] has as its target T1, L-lactate dehydrogenase A chain. As to the kind of experiment: Binding affinity to 6-His-tagged human LDHA (2 to 322 amino acid residue) expressed in Escherichia coli BL21 (DE3) cells by NMR analysis in presence of NAD+. The essentials:
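Ligand-observed NMR at 298 K, 600 MHz, in 100 mM HEPES pH 7.5, 2 mM TCEP, 0.02% sodium azide, with 1 mM NAD⁺ present. Binding was detected by WaterLOGSY and T₁ρ-filtered 1D spectra (LDHA 40−48 μM monomer). […] Single experiment.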

Assay [5] shares this target. Description: Binding affinity to 6-His-tagged human LDHA (2 to 322 amino acid residue) expressed in Escherichia coli BL21 (DE3) cells by NMR analysis in presence of NADH.

Chain of L-lactate dehydrogenase B chain (P07195 whole entry, the tested form may be a part): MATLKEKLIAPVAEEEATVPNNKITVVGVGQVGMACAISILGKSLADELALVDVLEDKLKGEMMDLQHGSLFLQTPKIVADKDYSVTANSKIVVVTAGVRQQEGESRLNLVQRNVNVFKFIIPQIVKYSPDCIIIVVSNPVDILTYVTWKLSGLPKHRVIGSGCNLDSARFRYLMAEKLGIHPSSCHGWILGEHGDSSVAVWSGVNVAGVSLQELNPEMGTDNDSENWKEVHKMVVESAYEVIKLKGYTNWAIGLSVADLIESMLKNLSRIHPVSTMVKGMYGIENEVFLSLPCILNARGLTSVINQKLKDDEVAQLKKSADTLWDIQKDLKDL

In the case of `CCCSc1nc2ccc(NC(=O)CCNC(=O)CCCc3ccc(CC(C(=O)O)C(=O)O)cc3)cc2s1`, the concentration for half-maximal inhibition (IC50) in assay [1] was 0.27 µM. In addition, the equilibrium dissociation constant (Kd) in assay [2] (read-out: Kd) stood at 0.008 µM.
`NC(=O)C1=CN([C@@H]2O[C@H](COP(=O)(O)OP(=O)(O)OC[C@H]3O[C@@H](n4cnc5c(N)ncnc54)[C@H](O)[C@@H]3O)[C@@H](O)[C@H]2O)CCC1`: the IC50 in assay [1] was 132 µM; in assay [3], 9.4 µM. Also, the Kd in assay [2] (read-out: Kd) is 12.8 µM. In addition, in assay [4], the outcome was Active.
Consider `O=c1[nH]n(-c2ccccc2)c2ncccc12`, for which the IC50 in assay [1] is above 500 µM. The equilibrium dissociation constant (Kd) in assay [2] (read-out: Kd) turned out to be 1600 µM; in assay [5] (read-out: Kd), 300 µM.
For `Cc1nc2ccc(NC(=O)CCC(=O)O)cc2s1` the same measures were above 500 µM, 500 µM and 540 µM.
As to `NC(=O)C1=CN([C@@H]2O[C@H](COP(=O)(O)O)[C@@H](O)[C@H]2O)C=CC1`, the concentration for half-maximal inhibition (IC50) in assay [1] is above 500 µM. The figures for the Kd result in assay [2] (bl21-de3) and in assay [5] (read-out: Kd) were “Not Active” and 4000 µM, respectively.
As to `CCCSc1nc2ccc(NC(=O)CCNC(N)=O)cc2s1`, the 50% inhibitory concentration (IC50) in assay [1] is above 500 µM. The Kd was 35 µM in assay [2] (read-out: Kd) and “Active” in assay [5] (bl21-de3).
As for `Cc1nc2ccc(NC(=O)CCNC(N)=O)cc2s1`, the Kd entry in assay [5] (bl21-de3) is “Active”.
On to `Cc1nc2ccc(NC(=O)CCNC(=O)NCCOc3ccc(CCC(=O)O)cc3)cc2s1`, for which, in assay [1], the IC50 was determined as 86.2 µM. Moreover, the Kd in assay [2] (read-out: Kd) came out at 3.2 µM.
On to `COc1ccc(CC(C(=O)O)C(=O)O)cc1`, for which, in assay [1], the 50% inhibitory concentration (IC50) was above 500 µM. Also, the figures for the Kd in assay [2] (read-out: Kd) and in assay [5] (read-out: Kd) were 1100 µM and 240 µM, respectively.
Turning to `CCCSc1nc2ccc(NC(=O)CCNC(=O)NCCc3ccc(OC(C(=O)O)C(=O)O)cc3)cc2s1`, the half-maximal inhibitory concentration (IC50) in assay [1] was found to be 7.4 µM. The Kd in assay [2] (read-out: Kd) turned out to be 0.18 µM.
With `O=C(O)c1cc2c(C(F)(F)F)cc(-c3ccccc3)cc2n1O`, in assay [1], the IC50 is above 500 µM. The Kd in assay [5] (read-out: Kd) was above 9 µM.
As to `Cc1nc2ccc(NC(=O)CCNC(=O)NCCc3ccc(OC(C(=O)O)C(=O)O)cc3)cc2s1`, in assay [1], the concentration for half-maximal inhibition (IC50) came to 29.5 µM. Also, the Kd in assay [2] (read-out: Kd) is 1.2 µM.
Take `Cc1nc2ccc(NC(=O)CCNC(=O)CCCc3ccc(CC(C(=O)O)C(=O)O)cc3)cc2s1`: the IC50 in assay [1] came out at 0.5 µM.
Consider `COCCNc1ncnc2ccccc12`, for which the 50% inhibitory concentration (IC50) in assay [1] is above 500 µM. Further, the equilibrium dissociation constant (Kd) is 3000 µM in assay [2] (read-out: Kd) and 2400 µM in assay [5] (read-out: Kd).
For `NS(=O)(=O)c1ccc(O)c2ccccc12`, the half-maximal inhibitory concentration (IC50) in assay [1] was above 500 µM. For the same compound, the results for the Kd entry in assay [2] (bl21-de3) and in assay [5] (read-out: Kd) were “Not Active” and 400 µM, respectively.
On to `CC(=O)Nc1ccc2nc(C)sc2c1`, for which, in assay [1], the concentration for half-maximal inhibition (IC50) was above 500 µM. Also, the dissociation constant Kd in assay [2] (read-out: Kd) came to 790 µM.
For `Cc1nc2ccc(NC(=O)CCNC(=O)NCCc3ccc(CC(C(=O)O)C(=O)O)cc3)cc2s1`, the IC50 in assay [1] is 1.9 µM.
Take `Cc1nc2ccc(NC(=O)CCNC(=O)NCCOc3ccc(CC(C(=O)O)C(=O)O)cc3)cc2s1`: in assay [1], the 50% inhibitory concentration (IC50) is 4.2 µM.
For `O=C(O)c1nsnc1O`, the half-maximal inhibitory concentration (IC50) turned out to be 450 µM in assay [1] and 7.8 µM in assay [3]. In addition, the equilibrium dissociation constant (Kd) entry in assay [2] (bl21-de3) is reported as “Not Active”.
On to `Clc1ccccc1-c1nnn[nH]1`, for which the Kd result in assay [2] (bl21-de3) is listed as “Not Active”.
For `Nc1ncnc2c1ncn2[C@@H]1O[C@H](COP(=O)(O)O)[C@@H](O)[C@H]1O` [ADENOSINE PHOSPHATE], in assay [1], the IC50 was above 500 µM. The equilibrium dissociation constant (Kd) entry in assay [2] (bl21-de3) is “Not Active”; in assay [5] (read-out: Kd), 650 µM.
Turning to `CCCSc1nc2ccc(NC(=O)CCC(=O)O)cc2s1`, in assay [1], the IC50 is above 500 µM. The values for the equilibrium dissociation constant (Kd) in assay [2] (read-out: Kd) and in assay [5] (read-out: Kd) were 40 µM and 92 µM, respectively.
As to `CCCSc1nc2ccc(NC(=O)CCNC(=O)NCCc3ccc(CC(C(=O)O)C(=O)O)cc3)cc2s1`, the half-inhibitory concentration (IC50) in assay [1] was 0.29 µM. Moreover, the dissociation constant Kd in assay [2] (read-out: Kd) was 0.06 µM.
Consider `O=C(O)CC(=O)O` [MALONIC ACID], for which the Kd in assay [5] (read-out: Kd) turned out to be 5000 µM.
In the case of `CCCSc1nc2ccc(NC(=O)CCNC(=O)NCCOc3ccc(CC(C(=O)O)C(=O)O)cc3)cc2s1`, the half-maximal inhibitory concentration (IC50) in assay [1] was 3.1 µM. Besides, the dissociation constant Kd in assay [2] (read-out: Kd) worked out at 0.046 µM.
Turning to `O=C(O)c1ccc2ccccc2c1O` [CARBOXYNAPHTHOL], the half-inhibitory concentration (IC50) in assay [1] is above 500 µM. Also, the dissociation constant (Kd) result was “Not Active” in assay [2] (bl21-de3) and 640 µM in assay [5] (read-out: Kd).
Take `c1cncc(-c2nc3ccccc3[nH]2)c1`: the half-inhibitory concentration (IC50) in assay [1] was above 500 µM. Moreover, the Kd result was “Not Active” in assay [2] (bl21-de3) and 1400 µM in assay [5] (read-out: Kd).

For orientation: IC50 means the point on the concentration scale where inhibition reaches its midpoint. By Kd is commonly meant the equilibrium constant for the complex coming apart.
